Data published in ChEMBL document CHEMBL1126801, “Synthesis and antiviral activity of 2'-substituted 9-[2-(phosphonomethoxy)ethyl]guanine analogues” (J Med Chem, 1993).

Key:
[1] = Tested in vitro against HCMV from WI-38 cells; type: organism-based; conditions: human betaherpesvirus 5, WI-38 cells; read-out: TC50 (the source's name)
[2] = system: Human alphaherpesvirus 2; test: Tested in vitro against HSV 2 from WI-38 cells; NA= not active at 100 uM; type: functional, organism-based
[3] = Toxic concentration, in CEM cells estimated by the XTT assay; type: toxicity, cell-based; conditions: human, CCRF-CEM (CEM) cells; read-out: TC50 (the source's name)
[4] = Tested in vitro against HSV 2 from Wi-38 cells; type: organism-based; conditions: human alphaherpesvirus 2, WI-38 cells; read-out: TC50 (the source's name)
[5] = system: Human betaherpesvirus 5; test: Tested in vitro against HCMV from WI-38 cells; NA= not active at 100 uM; type: functional, organism-based
[6] = system: Human immunodeficiency virus 1; test: Tested in vitro against human immunodeficiency virus (HIV) infected CEM cells using XTT assay (HIV-HRF strain); NA = not active at 100 uM; type: functional, organism-based; conditions: ccrf-cem
In short: (§1)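 Anti-HIV XTT assay in HIV-infected CEM cells, using the LAV-BRU or HIV-HRF strain as the line names. The value is the 50% inhibitory concentration. The top concentration tested was 100 μM, and inactivity there is scored NA.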

[7] = (§2) Tested in vitro against HCMV AD-169 strain in MRC-5 cells; type: ADME, organism-based, MRC5; conditions: human betaherpesvirus 5, MRC-5 cells; read-out: TC50 (the source's name)
[8] = (§3) Tested in vitro against HSV 2 G strain in vero cells; type: organism-based; conditions: human alphaherpesvirus 2, Vero cells; read-out: TC50 (the source's name)
[9] = system: Human betaherpesvirus 5; test: as §2; type: functional, organism-based; conditions: Human betaherpesvirus 5, MRC5
In short: (§4)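 Plaque reduction assay against HCMV strain AD-169 in MRC-5 cells, giving a 50% inhibitory concentration. The top concentration tested was 100 μM, and inactivity there is scored NA.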

[10] = system: Human alphaherpesvirus 2; test: Tested in vitro against HSV 2 G strain in vero cells; NA= not active at 100 uM; type: functional, organism-based
In short: (§5)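 Plaque reduction assay against HSV-2 strain G in Vero cells, giving a 50% inhibitory concentration. The top concentration tested was 100 μM, and inactivity there is scored NA.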

[11] = system: Human immunodeficiency virus 1; test: Tested in vitro against human immunodeficiency virus (HIV) infected CEM cells using XTT assay (LAV-BRU strain); NA = not active at 100 uM; type: functional, organism-based; conditions: ccrf-cem; in short: as §1
[12] = system: Human betaherpesvirus 5; test: Tested in vitro against HCMV AD-169 strain in MRC-5 cells; NA= not active at 100 uM; type: functional, organism-based; conditions: mrc5; in short: as §4
[13] = system: CCRF-CEM; test: Cell growth toxicity against CEM cells after treatment with compound for 72 hours; type: functional; conditions: Homo sapiens
In short: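 Cytotoxicity in CEM cells: cells counted after 72 h drug exposure; the value is the concentration giving 50% cell growth toxicity.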

[14] = system: Human immunodeficiency virus 1; test: Tested in vitro against human immunodeficiency virus (HIV) infected CEM cells using XTT assay (HIV-HRF strain); type: functional, organism-based; conditions: Human immunodeficiency virus 1, CCRF-CEM; in short: as §1
[15] = system: Human betaherpesvirus 5; test: Tested in vitro against HCMV from WI-38 cells; NA= not active at 100 uM as determined in WI-38 cells; type: functional, organism-based
[16] = Ratio between TC50 against human immunodeficiency virus infected CEM cells and IC50 against CEM cells; type: functional, CCRF-CEM
In short: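 Selectivity index is TC50 divided by IC50. TC50 is the 50% toxic concentration from the XTT assay in CEM cells. IC50 is the 50% inhibitory concentration from the XTT assay in HIV-infected CEM cells.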

[17] = Tested in vitro against HSV 2 from WI-38 cells; type: organism-based; conditions: human alphaherpesvirus 2, WI-38 cells; read-out: TC50 (the source's name)
[18] = system: Human immunodeficiency virus 1; test: Tested in vitro against human immunodeficiency virus (HIV) infected CEM cells using XTT assay (LAV-BRU strain); type: functional, organism-based; conditions: Human immunodeficiency virus 1, CCRF-CEM; in short: as §1
[19] = system: Human alphaherpesvirus 2; test: as §3; type: functional, organism-based; conditions: Human alphaherpesvirus 2, Vero; in short: as §5

| Structure (SMILES) | CC50 [1] [µM] | CC50 [3] [µM] | CC50 [7] [µM] | CC50 [8] [µM] | IC50 [10] | IC50 [11] | IC50 [12] | CC50 [13] [µM] | IC50 [14] [µM] | Selectivity index [16] | further results |
| --- | --- | --- | --- | --- | --- | --- | --- | --- | --- | --- | --- |
| Nc1nc(O)c2ncn(C[C@H](OCP(=O)(O)O)C3CC3)c2n1 | > 300 | > 1000 |  |  |  |  |  |  |  |  | IC50 [2]: Not Active; CC50 [4]: > 300 µM; IC50 [5]: Not Active; IC50 [6]: Not Active |
| Nc1nc(O)c2ncn(C[C@H](CCO)OCP(=O)(O)O)c2n1 |  | > 500 | > 300 | 300 | Not Active | Not Active |  |  |  |  | IC50 [9]: 162 µM |
| [N-]=[N+]=NCC[C@@H](Cn1cnc2c(O)nc(N)nc21)OCP(=O)(O)O |  | > 500 | 300 | 300 | Not Active | Not Active | Not Active |  |  |  |  |
| C=C[C@H](Cn1cnc2c(O)nc(N)nc21)OCP(=O)(O)O | > 300 | > 1000 |  |  |  |  |  | > 1590 | 13 | >77 | IC50 [15]: Not Active |
| CC[C@@H](Cn1cnc2c(O)nc(N)nc21)OCP(=O)(O)O |  | > 500 | 300 | 300 | Not Active |  | Not Active |  | 252 | >2 |  |
| CC[C@H](Cn1cnc2c(O)nc(N)nc21)OCP(=O)(O)O | > 300 | 1000 |  |  |  |  |  |  | 54 | 19 | CC50 [17]: > 300 µM; IC50 [2]: Not Active; IC50 [5]: Not Active |
| C[C@@H](Cn1cnc2c(O)nc(N)nc21)OCP(=O)(O)O |  |  | > 330 | > 330 |  |  |  | 12 |  | 25 | IC50 [18]: 12 µM; IC50 [19]: 43 µM; IC50 [9]: 16 µM |
| C=C[C@@H](Cn1cnc2c(O)nc(N)nc21)OCP(=O)(O)O |  | > 1000 | > 300 | 300 | Not Active |  | Not Active | > 1590 | 49 | >20 |  |
| Nc1nc(O)c2ncn(C[C@H](CCF)OCP(=O)(O)O)c2n1 |  | > 500 | 300 | 300 | Not Active | Not Active | Not Active |  |  |  |  |
| Nc1nc(O)c2ncn(C[C@@H](CCO)OCP(=O)(O)O)c2n1 |  | > 450 |  | 300 | Not Active | Not Active |  |  |  |  |  |
